According to ChEMBL document CHEMBL4513216, “Probing the Open Global Health Chemical Diversity Library for Multistage-Active Starting Points for Next-Generation Antimalarials” (ACS Infect Dis, 2020):

Experiment: Toxicity liver stage against HepG2, at 10uM
Assay type: cell-based
Design: test concentration 10 uM, cell line HepG2-A16-CD81EGFP
Conditions: human, HepG2-A16-CD81EGFP cells; read-out: INHIBITION
Procedure, shortened: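 Uninfected HepG2-A16-CD81EGFP cells, 3 × 10^3 per well, 1536-well, plated on prespotted compound at 10 μM final, parasite-free screening media added to match infected plates; puromycin 10 μM positive, DMSO 0.5% negative; run in parallel with 48 h PbLuc assay at 37 °C, 5% CO2; viability by CellTiter-Glo luminescence, normalized to controls.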

Structure (SMILES)	cytotoxicity at 10 µM
FC(F)(F)c1[nH]nc2c1CN(Cc1ccccc1)CC2	11.8%
c1ccc(C2CCN(c3cncc(-n4cccn4)n3)CC2)cc1	-15.3%
O=C(NC1CCCC1)O[C@H]1COCCN(c2nc3ccccc3s2)C1	-0.655%
O=C(C1=COCCO1)N1CC(Oc2nc3c(C(F)(F)F)cccc3s2)C1	36%
CCOc1ccc(S(=O)(=O)Nc2cnc(OC)nc2OC)cc1	44.7%
CC(C)N1CCN(C)CC1c1nnc2ccc(C(=O)N3CCCC3)cn12 (stereo not given)	-145%
COc1ccc(-c2c(C)nn3c(=N)c(C#N)n[nH]c23)cc1OC	8.29%
Cc1cccc(NC2CCc3c2[nH]c(=O)n(C2CCCCC2)c3=O)c1C (stereo not given)	5.05%
Cc1cnc(NC(=O)c2csc(NCC(C)C)n2)s1	34.4%
Cc1[nH]/c(=N\C(=O)c2csc(NC3CCCC3)n2)sc1C	38.8%
CCOC(=O)Cn1cnc2nc3n(c2c1=O)CCC3	-2.06%
Oc1cc(C2CCCN(Cc3cccs3)C2)nc(-c2ccccn2)n1 (stereo not given)	29.5%
Oc1cc(C2CCCCN2Cc2cccs2)nc(-c2ccccn2)n1 (stereo not given)	39.1%
Cc1nn(C)cc1C1=NS(=O)(=O)N(C)C(C(=O)Nc2ccc(Br)cc2)=C1	3.46%
COc1cccc(OC)c1CNC(Cc1ccsc1)c1ccc(C)cn1 (stereo not given)	2.75%
CC(C)(C)n1nnnc1CN(Cc1ccccc1)Cc1ccc(Cl)cc1	28.8%
CN1CCc2nc(C3CCN(C(=O)CCC4CCCC4)CC3)ncc2C1	-3.06%
Cc1cc(-c2cnc(NCc3cccnc3)nc2C(C)(C)C)on1	49.6%
NS(=O)(=O)c1ccc(NCc2ccccc2F)cc1C(F)(F)F	-10.2%
CCc1ccc(S(=O)(=O)N2CCCC(c3ncc[nH]3)C2)s1 (stereo not given)	12.8%
CC(C)(C)OC(=O)N1CCCN(Cc2ccon2)c2ccccc21	11.1%
COc1ccc(C2CCCN2c2ccnc(C)c2Cl)c(OC)c1 (stereo not given)	28.4%

Structure (SMILES)	cytotoxicity at 10 µM
Cn1nccc1C1CCN(Cc2cnn(-c3ccccc3)n2)CC1	27.2%
CN1CCN(c2ccc(NCc3ccc(OC(F)(F)F)cc3)cn2)CC1	14.9%
O=C(CN1CCCC(c2ncc[nH]2)C1)NCC(F)(F)F (stereo not given)	9.37%
CC1CCN(CCNC(=O)c2sccc2C2CC2)CC1	-144%
COCCN(Cc1ccccc1)C(=O)c1cnn(C)c1C	-144%
CCCn1c(=O)n(CCC(=O)N(C)Cc2ccc(C)o2)c2ccccc21	-3.26%
CCc1nc(CN(C)C(=O)c2ccc(OCCCOC)nc2)cs1	-19.5%
NC(=O)N1CCCN(C2CCc3ccc(F)cc32)CC1 (stereo not given)	3.93%
Cc1cc(CN(C)Cc2csc(-c3ccc(C(C)C)cc3)n2)no1	41.1%
CC(CNC(=O)c1ccc(C#N)cc1)N1CCc2ccccc21 (stereo not given)	2.84%
O=C(O)c1cc(S(=O)(=O)Nc2cccc3c2OCCO3)c(Cl)cc1F	-7.08%
CN(CCc1ccccn1)Cc1nccn1Cc1ccccc1	10.1%
CN(Cc1ccccc1OC(F)(F)F)C(=O)C1CC1	10.8%
CN(C)c1cc(C(=O)NCc2cccnc2-n2cncn2)ccn1	8.15%
CN(C)c1ncccc1NC(=O)C1CN(Cc2ccccc2)CCO1 (stereo not given)	0.499%
CC(=O)c1cccc(OCCCC(=O)N(C)Cc2cnn(C)c2)c1	-3.05%
CC(C)c1cc(C(=O)N2CCN(Cc3ccc(C#N)cc3)CC2)n[nH]1	26.3%
CC(C)c1noc(CN(Cc2ccc(F)cc2)C2CC2)n1	6.83%
Cc1n[nH]c(C)c1C1COCCN1C(=O)Cc1ccccc1F (stereo not given)	-2.46%
COC(C)(C)CNC(=O)N1CCCC1c1c(C)n[nH]c1C (stereo not given)	1.76%
Cc1ccc(C)c(OC2CCN(C(=O)CNc3ccccc3Cl)CC2)c1	40.2%
Cc1nc2ccccc2nc1NCc1cccc(OCC2CCCO2)c1 (stereo not given)	44.3%

Structure (SMILES)	cytotoxicity at 10 µM
CC(C)n1nc2c(cc1=O)CN(c1ncnc3ccsc13)CC2	60.6%
O=S(=O)(c1cccnc1)N1CCN(CC(O)c2ccccc2)CC1 (stereo not given)	0.871%
CS(=O)(=O)Cc1noc(CN2CCc3c(Cl)cccc3C2)n1	-4.07%
CS(=O)(=O)c1cccc(OCC(=O)N2CCCC2c2ccccc2Cl)c1 (stereo not given)	4.36%
Fc1ccc(C(NCc2nnc(-c3ccco3)o2)C2CCC2)cc1 (stereo not given)	-36.3%
COCC(=O)Nc1nccn1Cc1ccc(Br)cc1	-55.1%
Cc1nc(CN2CCCC(Nc3ncnc4c3CCC4)C2)no1 (stereo not given)	34.3%
CN(Cc1ccc(Cl)s1)C(=O)CN(C)C1CCc2ccccc21 (stereo not given)	18.1%
O=C(CN1CCc2sccc2C1)Nc1ccnc2ccnn12	46.8%
CC(=O)c1c(F)cccc1N1CCC(Cc2cccnc2)CC1	43.6%
Cc1cnn(CC2CN(c3ncnc4ccsc34)CCO2)c1 (stereo not given)	53.2%
COCC(=O)N1C[C@H]2CCC[C@@]2(COC)C1	5.93%
CC(C)n1c2ccccc2c2c1cc(C(=O)N(C)C)n2C	-85.4%
CC(=O)N1CCOC2(CCN(C(=O)C3CC3)CC2)C1	-106%
CN1CCN(Cc2cn3c(n2)CN(Cc2ccncc2)CC3)CC1	-94.8%
COCCC(=O)N1CCC2(CN(Cc3cccc(Cl)c3)C2)C1	-79.6%
Cc1[nH]c2ccccc2c1-c1ccnc(N[C@@H](C)CO)n1	-6.52%
c1cc(-c2cn3nccc3nc2C2CCCCC2)nc(N2CCCC2)n1	10.7%
CSc1nccc(N2CCC3(CCCN(Cc4ccc(F)cc4)C3)C2)n1 (stereo not given)	9.5%
c1ccc(C2CCN(c3ncnc4c3CCNC4)CC2)cc1	5.03%
COc1cccc(CN2CCC(CO)(Cc3ccc(Cl)cc3)CC2)c1O	-133%
COc1ccc2cc(C3CN(C(=O)CCNC(C)=O)CCO3)ccc2c1 (stereo not given)	9.85%

Structure (SMILES)	cytotoxicity at 10 µM
CCCC1(CO)CCCN(Cc2nccs2)C1 (stereo not given)	1.41%
CCOc1ccc(CN(CCOC)c2nc(C)nc3oc(C)nc23)cc1	-30.2%
CCn1ncc(CNC(=O)c2cn(CCC3CCCCN3)nn2)c1C (stereo not given)	2.72%
Cc1cc(Cl)ccc1C(=O)C1CCCN(Cc2cnc(N(C)C)s2)C1 (stereo not given)	-13.1%
Cc1ccc(C2(O)CCN(C(=O)CCn3ccc(=O)[nH]c3=O)CC2)nc1	1.99%
Cc1nn(C)c2nc(N(CCOc3ccccc3)CC3CCCO3)sc12 (stereo not given)	46.8%
CCOC(=O)C1(Cc2ccc(Cl)cc2)CCN(Cc2ncc[nH]2)CC1	-2.36%
COc1cc(Oc2cnc3ccccc3n2)ccc1CN1CCCC1	5.27%
Cc1ncsc1-c1ccn(CC(=O)Nc2cnn(C)n2)n1	93.8%
Cc1nn(-c2ccccc2)c(C)c1-c1ccnc(N2CCCNCC2)n1	-9.5%
Cc1cc(C(F)(F)F)nn1CCNC(=O)C(C)n1ccnc1C(C)C (stereo not given)	-5.24%
CCc1ccc(C2CC(=O)Nc3cc(NS(C)(=O)=O)ccc32)o1 (stereo not given)	86%
CCS(=O)(=O)CCNC1CCN(c2nc3ccc(Cl)cc3s2)CC1	32%
Cc1cc(N2CCCC(c3[nH]ncc3Cc3ccccc3)C2)nc(N)n1 (stereo not given)	57.1%
CC(C)c1cc(C2CCN(C(=O)Cn3cnc4ccccc43)CC2)[nH]n1	51.8%
CCn1cc(-c2cc(-c3ccn(C)c3)nc(N)c2C#N)cc1C#N	2.11%
Cc1ccc(OC2CCN(CCn3cncn3)CC2)cc1	-1.67%
O=C(C1CCOCC1)N1CCC(OCc2cccnc2)CC1	2.12%
COc1ccccc1OCc1cc(C(=O)NC[C@@H]2CCCN2)n[nH]1	-3.81%
CNc1nc(C)c(C(=O)N2C[C@@H](C(=O)O)[C@H](C3CC3)C2)s1	4.29%
CC(c1cccc(-c2nccn2CCc2cn[nH]c2)c1)N(C)C (stereo not given)	-4.83%
COc1ccc2cc(C3CN(C(=O)N(C)C)CCO3)ccc2c1 (stereo not given)	4.26%

Structure (SMILES)	cytotoxicity at 10 µM
Nc1nccc(N2CCCC(CO)(CCOc3ccccc3)C2)n1 (stereo not given)	46.7%
CCc1c(C)nc2cc(C3CCN(Cc4ccccc4F)C3)nn2c1O (stereo not given)	1.7%
Cc1nn(C)c(Cl)c1C1CCCN1C(=O)c1ccc(C(N)=O)cn1 (stereo not given)	-32%
CCOC(=O)c1ccc(S(=O)(=O)NCc2cccnc2N(C)C)cc1	32.1%
O=C(NCCCNc1ccc(C(F)(F)F)cn1)c1ccc(F)cc1Br	13.1%
N#Cc1ccc(CN2CCN(C(=O)c3cc(C4CC4)[nH]n3)CC2)cc1	18.9%
CCCS(=O)(=O)N1CCC2(CC1)CCn1c(-c3cnn(C)c3)cnc12	-142%
CC(=O)N1CC[C@H]2[C@H](C[C@@H](Cn3cncn3)N2c2nccs2)C1	-140%
CC(C)CN1C(=O)C2(CCN(Cc3nccs3)C2)c2ccccc21 (stereo not given)	0.371%
COc1cc(N2CC[C@@H](O)[C@@H]2Cc2cccnc2)ncn1	-77.9%
Fc1cccc(N2CCCC3(CN(Cc4ccncc4)CCO3)C2)c1 (stereo not given)	8.98%
COc1cccc(-c2noc(C3CCN(Cc4ccccc4F)C3)n2)c1 (stereo not given)	-2.06%
COc1cc(N2CCCC3(CCN(c4cccnc4)C3=O)C2)ncn1 (stereo not given)	-103%
CN(C)CC(=O)N1CCC2(CC1)CN(c1ncccn1)CCO2	-68.7%
CNC(=O)c1cc2c(nc1NCC(C)C)CCN(CC1CC1)CC2	-158%
COc1cc(N2CCC3(CCCN(Cc4ccccn4)C3)C2)ncn1 (stereo not given)	-88.6%
NC(=O)N1CCC2(CCN(C(=O)c3cccnc3)CC2)C1	-83%
Cc1nccc(NCc2cncc3c2CCN(CC2CC2)C3)n1	-92.4%
CN(C)C(=O)CN1C(=O)C[C@@H]2[C@@H]1CCN2Cc1cccc(C#N)c1	-61.3%
Cc1ccc(CN2CCCC3(CCN(Cc4ccoc4)CC3)C2)cc1	-91%
Fc1cnc(N2CCN3C[C@H](Oc4cccnc4)C[C@H]3C2)nc1	13.1%
CCN1CCn2c(-c3cccc(F)c3)cnc2C12CCN(C(C)=O)CC2	-1.09%
